Runt-CBFb FRET – inhibitors of human RUNX1 Runt domain binding to CBFb; Q01196+Q13951; actives 0.46% (n = 220,000); Cerulean-Runt/Venus-CBFb FRET ratio 530/480, 1 h; AID 1496; inhibition, % at 20 µM;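 active = inhibition over about 50% at 20 µM in the single-dose screen, limit read from the data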
Target sequence (Q01196 whole entry, looked up, the tested form may be a part): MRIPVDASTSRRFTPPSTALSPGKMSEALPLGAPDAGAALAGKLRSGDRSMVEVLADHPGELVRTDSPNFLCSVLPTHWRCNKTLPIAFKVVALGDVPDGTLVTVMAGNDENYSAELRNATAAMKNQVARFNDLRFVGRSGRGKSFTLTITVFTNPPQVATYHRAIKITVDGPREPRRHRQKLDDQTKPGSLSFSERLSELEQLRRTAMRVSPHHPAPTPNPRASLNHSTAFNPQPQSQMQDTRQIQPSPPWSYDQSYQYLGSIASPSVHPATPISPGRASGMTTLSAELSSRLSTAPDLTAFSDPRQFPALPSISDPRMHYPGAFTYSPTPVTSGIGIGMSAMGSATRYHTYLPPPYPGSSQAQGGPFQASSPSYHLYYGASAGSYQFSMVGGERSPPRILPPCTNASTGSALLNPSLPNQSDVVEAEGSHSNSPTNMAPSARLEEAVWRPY
Target sequence (Q13951 whole entry, looked up, the tested form may be a part): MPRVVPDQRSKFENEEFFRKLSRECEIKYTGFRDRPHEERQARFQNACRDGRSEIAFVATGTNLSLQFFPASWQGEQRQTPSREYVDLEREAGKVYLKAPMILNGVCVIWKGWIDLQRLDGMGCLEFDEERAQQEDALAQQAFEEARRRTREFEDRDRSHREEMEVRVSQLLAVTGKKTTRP
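Measured by: fluorescence energy transfer, 422 nm excitation, 530/480 nm emission; test system: Cerulean-tagged RUNX1 Runt domain (FRET donor) fusion protein; buffer or medium: Tris pH 7.5 buffer with BSA; compound: one dose, 20 µM compound, 1% DMSO; times: two 1 h room-temperature incubations shielded from light; benchmarks: unlabeled CBFb 5 µM, positive control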
Hck-Nef inh – human Hck-Nef kinase inhibition; inhibition, % at 20 µM; actives 0.68% (n = 220,000); Recombinant Hck-YEEI plus Nef, Z-Lyte FRET kinase assay;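 active = Hck-Nef kinase inhibition above about 50%, limit read from the data; inactive = inhibition below that limit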
RanGTP-Impb inh – inhibitors of RanGTP-importin-beta interaction, primary screen, biochemical, FRET, CFP-Ran, YFP-importin-beta, homogeneous; AID 2216; cell-free CFP-Ran/YFP-importin-beta FRET ratio; actives 1.1% (n = 300,000); inhibition, % (concentration not given with the values);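 active = more than half of the replicate wells show a fall in the fluorescence ratio signal beyond about 16%, limit read from the data, passing the limit was not always enough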
Runt-SMMHC FRET – Runt domain-CBFb-SMMHC interaction inhibition | Q01196+Q13951 | AID 1434 | actives 0.74% (n = 220,000) | Cerulean-Runt/Venus-CBFb-SMMHC FRET ratio 530/480, 1 h | inhibition, % at 20 µM;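 active = mean inhibition across duplicate retests at 20 µM reaching about 50%, limit read from the data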;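 also: inhibitors lower the FRET ratio by blocking Runt binding to CBFb-SMMHC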
Numbers stand for hits; i = inactive; ? = inconclusive; nt = not tested or not shown. Most compounds without a hit are left out; they make up all but 1.8% or so of the library.

SMILES	Runt-CBFb FRET	Hck-Nef inh	RanGTP-Impb inh	Runt-SMMHC FRET
O=c1c2ccccc2sn1-c1cc(S(=O)(=O)N2CCOCC2)ccc1N1CCCC1	i	i	i	i
CCOC(=O)c1ccc(N/C=C\C(=O)c2cccc(OC)c2)cc1	i	i	i	i
Cc1ccccc1Oc1nc2c(C)cccn2c(=O)c1/C=C(\C#N)C(=O)NC1CCS(=O)(=O)C1 (configuration not stated)	112.7	i	i	75.6
CCOC(=O)c1cc2c(=O)n3ccccc3nc2n(Cc2ccco2)c1=NC(=O)c1cccnc1	52	i	i	i
CCOC(=O)c1ccc(N2CCOCC2)c(NC(=O)c2c(-c3ccccc3)noc2C)c1	i	i	i	i
COc1ccccc1N1CCN(C(=O)c2ccc(COc3cccc4c3OC(C)(C)C4)cc2)CC1	nt	nt	i	nt
CC(=O)c1ccc2c(c1)c(C#N)c1ccccc1[n+]2[O-]	nt	nt	68.3	nt
CCCc1ccc(C(=O)CCC(=O)NNC(=O)c2ccncc2)cc1	nt	nt	i	nt
CCOC(=O)c1[nH]c(CO)c(C(=O)OCC)c1C	i	i	i	i
Cc1ccc(Oc2nc3ccccn3c(=O)c2/C=C(\C#N)C(=O)NC2CCS(=O)(=O)C2)cc1 (configuration not stated)	72.8	i	29.4	81.5
c1ccc2c(N3CCCCC3)nc(N3CCCCC3)nc2c1	i	i	i	i
CCn1c2ccccc2c2cc([N+](=O)[O-])ccc21	i	i	i	i
COCCCNC(=O)c1cc2c(=O)n3cc(C)ccc3nc2nc1NCC1CCCO1 (configuration not stated)	i	193	173	60
Cc1cccn2c(=O)c3cc(C(=O)NCC4CCCO4)n(C)c3nc12 (configuration not stated)	nt	i	nt	nt
CC(C)c1ccc(/C=C/c2ccc(=O)n(C)n2)cc1	i	i	?	i
Cc1ccc(-c2c(C#N)c(N)n3c(nc4ccccc43)c2C#N)cc1	58.5	i	i	118.0
CN1CCc2c(sc(NC(=O)c3cc4cc([N+](=O)[O-])ccc4s3)c2C(N)=O)C1	i	i	i	i
Cc1ccc(N2CC(NS(=O)(=O)c3cccnc3)CC2=O)cc1C (configuration not stated)	nt	nt	32.5	nt
CC(=O)N(/N=C1\Sc2ccccc2C1=O)c1ccc(C)cc1C	i	i	i	i
CCc1ccc2[nH]cc(S(=O)(=O)c3ccc(C)c(C)c3)c(=O)c2c1	nt	nt	i	nt
CCN1C=C(C(=O)OC)C(c2cccc(C)c2)C(C(=O)OC)=C1	i	66.3	i	60.9
Nc1c(C(=O)OCC2CCCO2)c2nc3ccccc3nc2n1C1CCCCC1 (configuration not stated)	i	i	i	67.3
Nc1cc(N)nc(SCc2cc(=O)oc3cc4c(cc23)CCC4)n1	i	i	31.1	i
O=c1oc2c(CN3CCOCC3)c(O)ccc2c2c1CCCC2	i	54.2	33.3	66.2
Cn1c(C(=O)NCC2CCCO2)cc2c(=O)n3ccccc3nc21 (configuration not stated)	i	i	i	61
SMILES	Runt-CBFb FRET	Hck-Nef inh	RanGTP-Impb inh	Runt-SMMHC FRET
Cc1cc(NC(=O)COc2ccccc2C)ccc1NC(=O)c1cccs1	nt	nt	i	nt
COc1ccccc1CNC(=O)COC(=O)c1nc(Cl)ccc1Cl	nt	nt	i	nt
Cc1ccc2nc3c(cc(C(=O)NCC4CCCO4)c(=N)n3C3CCCC3)c(=O)n2c1 (configuration not stated)	nt	nt	194	nt
O=C(O)C1CCCCC1C(=O)Nc1nc(-c2ccc(Cl)s2)cs1 (configuration not stated)	i	70	i	i
CNc1ccc(Br)cc(C(=O)/C=C/c2cccc(OC)c2OC)c1=O	i	i	i	i
C[C@H](NC(=O)C1CCN(S(=O)(=O)c2ccccc2)CC1)C(=O)NCc1ccccn1	nt	nt	i	nt
COc1ccc(CC2NCCC3=CC(=O)CCC32)cc1O (configuration not stated)	nt	nt	28.7	nt
CCOC(=O)/C(C#N)=C\c1ccc(N2CCN(C/C=C/c3ccccc3)CC2)cc1	i	i	90.7	i
COC(=O)CNC(=O)COC(=O)/C=C/c1ccc2ccccc2n1	i	i	27.0	i
COc1ccc(CCNc2nc(-c3sc(N)nc3C)cs2)cc1OC	i	i	i	i
Cc1cccn2c(=O)c3cc(C(=O)NCc4ccco4)c(=N)n(C(C)C)c3nc12	i	72	154	60

Screening results from PubChem BioAssay.
